In ChEMBL document CHEMBL5321236, “Fluoro-labelled sp2-iminoglycolipids with immunomodulatory properties” (Eur J Med Chem, 2023):
Active and inactive are the calls of the source. No cut-off for these calls is given here.

Key:
WiDr = test: Growth inhibition of human WiDr cells measured after 48 hrs by SRB colorimetric assay; type: functional
In short: (§1)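 NCI-based protocol with sulforhodamine B read-out. Seeded 2500 (A549, HBL-100, HeLa, SW1573), 5000 (T-47D, WiDr, SW1573/P-gp) or 7000 (BJ-hTERT) cells/well. Exposed 48 h to serial decimal dilutions, 0.001–100 μM, from 40 mM DMSO stock. GI50 by NCI formulas; mean of three or more experiments ± SD.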

A549 = test: Growth inhibition of human A549 cells measured after 48 hrs by SRB colorimetric assay; type: functional; in short: as §1
SW1573 [1] = test: Growth inhibition of human SW1573 cells measured after 48 hrs by SRB colorimetric assay; type: functional; in short: as §1
HeLa = test: Growth inhibition of human HeLa cells measured after 48 hrs by SRB colorimetric assay; type: functional; in short: as §1
T47D = test: Growth inhibition of human T47D cells measured after 48 hrs by SRB colorimetric assay; type: functional; in short: as §1
HBL-100 = test: Growth inhibition of human HBL-100 cells measured after 48 hrs by SRB colorimetric assay; type: functional; in short: as §1
SW1573 [2] = test: Growth inhibition of human SW1573 cells measured after 48 hrs in presence of verapamil by SRB colorimetric assay; type: functional
In short: as §1, with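 “read-out. Cells grown in RPMI 1640 with 5% FBS and 1 mM glutamine at 37 °C, 5% CO₂.” for “read-out.”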

SW1573 [3] = test: Growth inhibition of human SW1573 cells overexpressing P-glycoprotein measured after 48 hrs in presence of verapamil by SRB colorimetric assay; type: functional
In short: as §1, with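 “read-out. Cells grown in RPMI 1640 with 5% FBS and 1 mM glutamine at 37 °C, 5% CO₂.” for “read-out.”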

[4] = Resistance factor, ratio of GI50 for growth inhibition of human SW1573 cells overexpressing P-glycoprotein measured after 48 hrs in absence of verapamil to GI50 for growth inhibition of human SW1573 cells measured after 48 hrs in absence of verapamil; type: functional
In short: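 Resistance factor: GI50 in P-gp-overexpressing SW1573 divided by GI50 in parental SW1573, each from 48 h SRB growth-inhibition assay without verapamil. Values are means of three or more independent experiments.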

SW1573 [5] = test: Growth inhibition of human SW1573 cells overexpressing P-glycoprotein measured after 48 hrs in absence of verapamil by SRB colorimetric assay; type: functional
In short: as §1, with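 “read-out. Cells grown in RPMI 1640 with 5% FBS and 1 mM glutamine at 37 °C, 5% CO₂.” for “read-out.”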

[6] = Resistance factor, ratio of GI50 for growth inhibition of human SW1573 cells overexpressing P-glycoprotein measured after 48 hrs in presence of verapamil to GI50 for growth inhibition of human SW1573 cells measured after 48 hrs in presence of verapamil; type: functional
In short: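 SW1573 parental and P-gp-overexpressing cells given 48 h exposure to serial dilutions (0.001–100 μM) in medium containing verapamil at a final 10 μM as P-gp transport inhibitor. SRB read-out, GI50 by NCI formulas. Resistance factor taken as GI50 in SW1573/P-gp divided by GI50 in SW1573.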

SW1573 [7] = test: Growth inhibition of human SW1573 cells measured after 48 hrs in absence of verapamil by SRB colorimetric assay; type: functional
In short: as §1, with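 “read-out. Cells grown in RPMI 1640 with 5% FBS and 1 mM glutamine at 37 °C, 5% CO₂.” for “read-out.”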

BV-2 [8] = test: Cytotoxicity against mouse BV-2 cells at 10 uM measured after 24 hr by crystal violet staining based analysis; type: toxicity, cell-based; conditions: bv-2, 24 h
In short: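 Bv.2 cells grown to 70% confluence, exposed 24 h in serum-free medium to 0.1, 1.0, 10 and 25 μM. Fixed with 1% glutaraldehyde, stained with 0.1% crystal violet, dye released in 10% acetic acid, absorbance 590 nm. Mean ± SEM, n ≥ 3 independent experiments.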

BV-2 [9] = test: Protection against LPS induced inflammation in mouse BV-2 cells assessed as decrease in Tnf-alpha mRNA expression at 10 uM incubated for 24 hrs with LPS stimulation by qRT-PCR analysis
BV-2 [10] = test: Protection against LPS induced inflammation in mouse BV-2 cells assessed as decrease in IL1-beta mRNA expression at 10 uM incubated for 24 hrs with LPS stimulation by qRT-PCR analysis
BV-2 [11] = test: Antiinflammatory activity in mouse BV-2 cells assessed as restoration of […] expression level at 10 uM incubated for 24 hrs with LPS stimulation by qRT-PCR analysis; type: functional, cell-based
In short: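 Bv.2 microglia stimulated with LPS 200 ng/mL with or without compound at 10 μM for 24 h. Arg1 mRNA measured by qRT-PCR, Actinb as housekeeping gene, 2^-ΔΔCT method, fold change relative to basal. n ≥ 4 independent experiments in triplicate.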

[12] = target: Mitogen-activated protein kinase 14 (Mus musculus) (UniProt P47811); test: Inhibition of LPS-stimulated p38 alpha phosphorylation in mouse BV-2 cells at 10 uM measured after 30 mins by Western blot analysis; type: cell-based
In short: (§2)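 Bv.2 cells exposed with or without LPS for 15–90 min. Protein extracts run on SDS-PAGE, blotted to PVDF, probed with anti-phospho-p38α MAPK and anti-total p38α MAPK (1:1000), ECL detection. Quantified by densitometry, mean ± SEM, n = 3.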

[13] = target: Mitogen-activated protein kinase 14 (Mus musculus) (UniProt P47811); test: Inhibition of LPS-stimulated p38 alpha phosphorylation in mouse BV-2 cells at 10 uM measured after 60 to 90 mins by Western blot analysis; type: cell-based; conditions: time 60-90 min; in short: as §2

Chain of Mitogen-activated protein kinase 14 (Mus musculus) (P47811 whole entry): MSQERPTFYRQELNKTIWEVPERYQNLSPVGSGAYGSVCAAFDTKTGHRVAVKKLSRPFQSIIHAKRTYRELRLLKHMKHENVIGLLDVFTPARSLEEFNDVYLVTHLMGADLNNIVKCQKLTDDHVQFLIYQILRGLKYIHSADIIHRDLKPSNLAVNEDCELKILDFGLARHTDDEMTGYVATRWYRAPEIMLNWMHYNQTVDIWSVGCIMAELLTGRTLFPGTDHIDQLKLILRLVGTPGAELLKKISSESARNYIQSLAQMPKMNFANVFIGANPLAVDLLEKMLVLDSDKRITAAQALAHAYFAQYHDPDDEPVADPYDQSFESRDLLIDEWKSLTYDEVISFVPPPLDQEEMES

Structure (SMILES) | GI50 (WiDr) | GI50 (A549) | GI50 (SW1573 [1]) | GI50 (HeLa) | GI50 (T47D) | GI50 (HBL-100) | GI50 (SW1573 [2]) | GI50 (SW1573 [3]) | RatioGI50 [4] | GI50 (SW1573 [5]) | RatioGI50 [6] | GI50 (SW1573 [7]) | Activity (BV-2 [8]) | Activity (BV-2 [9]) | Activity (BV-2 [10]) | Activity (BV-2 [11]) | inhibition [12] | inhibition [13]
CCCCCCCCCCCCS(=O)(=O)[C@@H]1[C@@H](OC)[C@@H](O)[C@H](O)[C@H]2COC(=O)N21 | 21 µM | 15 µM | 21 µM | 20 µM | 17 µM | 20 µM | – | – | – | – | – | – | – | – | – | – | – | –
CC(=O)O[C@H]1C(=O)[C@@]2(C)[C@H]([C@H](OC(=O)c3ccccc3)[C@]3(O)C[C@H](OC(=O)[C@H](O)[C@@H](NC(=O)c4ccccc4)c4ccccc4)C(C)=C1C3(C)C)[C@]1(OC(C)=O)CO[C@@H]1C[C@@H]2O [PACLITAXEL] | – | – | – | – | – | – | 0.00046 µM | 0.00031 µM | 564 | 0.3 µM | 0.7 | 0.00053 µM | – | – | – | – | – | –
O=C1OC[C@@H]2[C@@H](O)[C@H](OCc3ccccc3)[C@@H](F)[C@@H](O)N12 | > 100 µM | > 100 µM | > 100 µM | > 100 µM | > 100 µM | > 100 µM | – | – | – | – | – | – | – | – | – | – | – | –
O=C1OC[C@@H]2[C@@H](O)[C@H](O)[C@H](F)[C@@H](O)N12 | > 100 µM | > 100 µM | > 100 µM | > 100 µM | > 100 µM | > 100 µM | – | – | – | – | – | – | – | – | – | – | – | –
CCCCCCCCCCCCS[C@@H]1[C@@H](O)[C@@H](O)[C@H](O)[C@H]2COC(=O)N21 | 23 µM | 18 µM | 25 µM | 19 µM | 25 µM | 26 µM | – | – | – | – | – | – | – | – | – | – | – | –
O=C1OC[C@@H]2[C@@H](O)[C@H](OCc3ccccc3)[C@H](F)[C@@H](O)N12 | > 100 µM | > 100 µM | > 100 µM | > 100 µM | > 100 µM | > 100 µM | – | – | – | – | – | – | – | – | – | – | – | –
CCCCCCCCCCCCS(=O)(=O)[C@@H]1[C@@H](F)[C@@H](OCc2ccccc2)[C@H](O)[C@H]2COC(=O)N21 | 4.3 µM | 4.2 µM | 4.5 µM | 3.6 µM | 3.8 µM | 3.4 µM | – | – | – | – | – | – | – | – | – | – | – | –
CCCCCCCCCCCCS[C@@H]1[C@H](F)[C@@H](O)[C@H](O)[C@H]2COC(=O)N21 | 21 µM | 17 µM | 22 µM | 19 µM | 21 µM | 22 µM | – | – | – | – | – | – | Non-Toxic | Active | Active | – | – | –
CCCCCCCCCCCCS(=O)(=O)[C@@H]1[C@@H](F)[C@@H](O)[C@H](O)[C@H]2COC(=O)N21 | 4.3 µM | 2.9 µM | 3.6 µM | 3.1 µM | 10 µM | 7.4 µM | – | – | – | – | – | – | – | – | – | – | – | –
CCCCCCCCCCCCS(=O)(=O)[C@@H]1[C@H](O)[C@@H](OCc2ccccc2)[C@H](O)[C@H]2COC(=O)N21 | 13 µM | 7.1 µM | 10 µM | 9.2 µM | 14 µM | 15 µM | – | – | – | – | – | – | Non-Toxic | Active | Active | – | – | –
CCCCCCCCCCCCS[C@@H]1[C@H](O)[C@@H](O)[C@H](O)[C@H]2COC(=O)N21 | 18 µM | 16 µM | 18 µM | 17 µM | 18 µM | 17 µM | – | – | – | – | – | – | – | – | – | – | – | –
CCCCCCCCCCCCS[C@@H]1[C@H](F)[C@@H](OCc2ccccc2)[C@H](O)[C@H]2COC(=O)N21 | 20 µM | 18 µM | 19 µM | 13 µM | 18 µM | 19 µM | – | – | – | – | – | – | – | – | – | – | – | –
CCCCCCCCCCCCS(=O)(=O)[C@@H]1[C@H](F)[C@@H](OCc2ccccc2)[C@H](O)[C@H]2COC(=O)N21 | 3.6 µM | 4.3 µM | 4.2 µM | 3.3 µM | 9.7 µM | 4.2 µM | – | – | – | – | – | – | Non-Toxic | Active | Active | Active | inactive | inactive
O=C1OC[C@@H]2[C@@H](O)[C@H](O)[C@H](O)[C@@H](O)N12 | > 100 µM | > 100 µM | > 100 µM | > 100 µM | > 100 µM | > 100 µM | – | – | – | – | – | – | – | – | – | – | – | –
CCCCCCCCCCCCS[C@@H]1[C@@H](F)[C@@H](OCc2ccccc2)[C@H](O)[C@H]2COC(=O)N21 | 18 µM | 13 µM | 18 µM | 19 µM | 20 µM | 18 µM | – | – | – | – | – | – | – | – | – | – | – | –
O=C1OC[C@@H]2[C@@H](O)[C@H](O)[C@@H](O)[C@@H](O)N12 | > 100 µM | > 100 µM | > 100 µM | > 100 µM | > 100 µM | > 100 µM | – | – | – | – | – | – | – | – | – | – | – | –
O=c1[nH]cc(F)c(=O)[nH]1 [FLUOROURACIL] | 49 µM | 2.2 µM | 4.3 µM | 15 µM | 47 µM | 5.5 µM | – | – | – | – | – | – | – | – | – | – | – | –
O=C1OC[C@@H]2[C@@H](O)[C@H](O)[C@@H](F)[C@@H](O)N12 | > 100 µM | > 100 µM | > 100 µM | > 100 µM | > 100 µM | > 100 µM | – | – | – | – | – | – | Non-Toxic | Active | Active | – | – | –
